Data set [1] is described as follows: Metabolic stability in rat liver microsomes assessed as compound remaining preincubated for 5 mins followed by NADPH addition measured after 15 mins by LC/MS analysis. Format: ADME, Microsome. Particulars: time 20 min, read-out: Stability. An outline of the steps:
(§1)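 Liver microsomes (final protein 0.75 mg/mL) with compound in 100 mM phosphate buffer pH 7.4, preincubated 5 min at 37 °C. Reaction started with NADPH regeneration system, stopped at 5, 15, 30 and 45 min with acetonitrile containing internal standard. Percent remaining measured by LC/MS, with ketanserin as reference; variation given as RSD of area ratio.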
For orientation: Liver microsomes are a subcellular fraction often used to study metabolism.

A short description of data set [2]: Clearance in ICR mouse at 1 mg/kg, iv measured for 0.08 to 24 hrs by LC-MS/MS analysis. In kind it is ADME, organism-based. Particulars: in vivo, time 0.08-24 hrs. An outline of the steps:
(§2)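 Male ICR mice, single intravenous dose formulated in 5% DMSO, 4% ethanol, 5% Cremophor EL, 86% water. Blood sampled at 5, 15, 30 min, 1, 2, 4, 8 and 24 h; plasma stored at -20 °C. Compound quantified by LC-MS/MS, with parameters from non-compartmental analysis.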

For a further data set, the system named is Staphylococcus aureus. Put plainly: Antibacterial activity against Staphylococcus aureus ATCC25923 assessed as bacterial growth inhibition incubated for 18 hrs by CLSI based broth microdilution method. Format: functional. An outline of the steps: (§3)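 CLSI broth microdilution. Log-phase bacteria in Mueller Hinton broth added to 2-fold serial dilutions spanning 128 to 0.25 or 2 to 0.004 µg/mL. Incubated aerobically for 18 h at 37 °C, then OD600 read. MIC is the lowest concentration giving ≥90% growth inhibition; three independent assays.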
On the technique in general: Dilution methods test growth across graded concentrations, often in twofold steps.

Data set [3] is described as follows: AUC (0 to infinity) in ICR mouse at 1 mg/kg, iv measured for 0.08 to 24 hrs by LC-MS/MS analysis. In kind it is ADME, organism-based. Also noted: dose 1 mg/kg, time upper 24 hrs, time lower 0.08 hrs, route iv. The following applies: in vivo. In short, it runs like this: as §2
Data set [4] in a line: Metabolic stability in human liver microsomes assessed as compound remaining preincubated for 5 mins followed by NADPH addition measured after 30 mins by LC/MS analysis. Format: ADME, Microsome. Particulars: time 35 min, read-out: Stability. An outline of the steps: as §1
A short description of data set [5]: Tmax in ICR mouse at 1 mg/kg, iv measured for 0.08 to 24 hrs by LC-MS/MS analysis. In kind it is ADME, organism-based. Particulars: in vivo, time 0.08-24 hrs. An outline of the steps: as §2
Data set [6] can be described thus: Half life in ICR mouse at 1 mg/kg, iv measured for 0.08 to 24 hrs by LC-MS/MS analysis. In kind it is ADME, organism-based. The following applies: in vivo, time 0.08-24 hrs. In short, it runs like this: as §2
Data set [7] in a line: Metabolic stability in rat liver microsomes assessed as compound remaining preincubated for 5 mins followed by NADPH addition measured after 45 mins by LC/MS analysis. Particulars: time 50 min, read-out: Stability. Format: ADME, Microsome. In short, it runs like this:
as §1

Data set [8] can be described thus: Metabolic stability in human liver microsomes assessed as compound remaining preincubated for 5 mins followed by NADPH addition measured after 45 mins by LC/MS analysis. In kind it is ADME, Microsome. The following applies: time 50 min, read-out: Stability. In short, it runs like this:
as §1

Data set [9] is described as follows: Metabolic stability in rat liver microsomes assessed as compound remaining preincubated for 5 mins followed by NADPH addition measured after 30 mins by LC/MS analysis. Format: ADME, Microsome. The following applies: time 35 min, read-out: Stability. In short, it runs like this: as §1
Data set [10] is described as follows: Metabolic stability in human liver microsomes assessed as compound remaining preincubated for 5 mins followed by NADPH addition measured immediately by LC/MS analysis. In kind it is ADME, Microsome. Particulars: read-out: Stability. In short, it runs like this: as §1
The subject of data set [11] is Bacillus subtilis. Put plainly: Antibacterial activity against Bacillus subtilis ATCC9372 assessed as bacterial growth inhibition incubated for 18 hrs by CLSI based broth microdilution method. Format: functional. In short, it runs like this:
as §3

Data set [12] can be described thus: Bioavailability in ICR mouse at 5 mg/kg, po measured for 0.25 to 24 hrs by LC-MS/MS analysis. In kind it is ADME, organism-based. The following applies: in vivo, time 0.25-24 hrs. An outline of the steps: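 Male ICR mice dosed orally with a solution of 5% DMSO, 4% ethanol, 5% Cremophor EL and 86% water. Blood collected at 15, 30 min, 1, 2, 4, 6, 8 and 24 h; plasma stored at -20 °C. Plasma levels measured by LC-MS/MS; parameters by non-compartmental analysis, with bioavailability relative to the 1 mg/kg iv dose.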

Data set [13] deals with Bacillus subtilis. Put plainly: Antibacterial activity against Bacillus subtilis ATCC9372 assessed as reduction in bacterial count at 2 times MIC measured for 3 hrs by time kill curve assay. Format: functional, organism-based. An outline of the steps:
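Time-kill: log-phase cultures diluted to about 10^6 CFU/mL in MHB with compound at 1×, 2×, 4× or 8× MIC (vancomycin at 2× MIC), shaken at 37 °C. Samples taken at 3, 6, 12 and 24 h, serially diluted and plated on LB agar. Colonies counted after 24 h at 37 °C; detection limit 10^3 CFU/mL.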

The subject of data set [14] is Bacillus subtilis. The experiment in a line: Antibacterial activity against Bacillus subtilis BS01 assessed as bacterial growth inhibition incubated for 18 hrs by CLSI based broth microdilution method. Format: functional. An outline of the steps:
as §3

Data set [15] in a line: Metabolic stability in rat liver microsomes assessed as half life preincubated for 5 mins followed by NADPH addition measured upto 45 mins by LC/MS analysis. Particulars: time < 50 min. In kind it is ADME, Microsome. In short, it runs like this:
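Liver microsomes at 0.75 mg/mL final protein, with test article and NADPH regeneration system (6 mM) in 100 mM phosphate buffer, pH 7.4. Preincubated 5 min at 37 °C, then started with NADPH. Quenched with acetonitrile containing internal standard at 5, 15, 30 and 45 min, centrifuged, and percent remaining measured by LC/MS. Ketanserin served as reference.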

Data set [16] can be described thus: Metabolic stability in rat liver microsomes assessed as compound remaining preincubated for 5 mins followed by NADPH addition measured immediately by LC/MS analysis. Format: ADME, Microsome. Particulars: read-out: Stability.
Data set [17] can be described thus: Metabolic stability in mouse liver microsomes assessed as compound remaining preincubated for 5 mins followed by NADPH addition measured after 45 mins by LC/MS analysis. The following applies: time 50 min, read-out: Stability. Format: ADME, Microsome. In short, it runs like this:
as §1

The test system of a further data set is Klebsiella pneumoniae. Put plainly: Antibacterial activity against Klebsiella pneumoniae 14578 assessed as bacterial growth inhibition incubated for 18 hrs by CLSI based broth microdilution method. Format: functional. In short, it runs like this:
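Broth microdilution to CLSI guidelines. Log-phase bacteria grown in Mueller Hinton broth, diluted, then exposed to 2-fold serial dilutions of compound (128 to 0.25 µg/mL or 2 to 0.004 µg/mL). Incubated aerobically 18 h at 37 °C. Growth read as OD600. MIC = lowest concentration giving ≥90% growth inhibition. Three independent assays.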

A short description of data set [18]: Metabolic stability in rat liver microsomes assessed as compound remaining preincubated for 5 mins followed by NADPH addition measured after 5 mins by LC/MS analysis. Particulars: time 10 min, read-out: Stability. In kind it is ADME, Microsome. In short, it runs like this: as §1

In brackets after ≈: the same amount, converted by molar mass. Activity calls are given as the source filed them.

The term MIC denotes the lowest concentration that inhibits growth of the organism. In general, AUC(0-inf) refers to total exposure, with the tail of the curve extrapolated. Broadly, the Tmax is the time from dosing to the highest level. By bioavailability is commonly meant dose-corrected exposure relative to a reference, in per cent. A higher bioavailability goes with much systemic uptake. One may read the half-life as the time needed for the level to fall by half in the phase considered. `Cc1cc(Cl)ccc1-c1cccc(COc2ccc(F)c(C(N)=O)c2F)c1`: the remaining at 0.25 h in [1] is 39%. The same compound registered a CL in data set [2] of 94.713 mL/min/kg. Further, the MIC in the data set on Staphylococcus aureus is 0.125 µg/mL (≈ 0.322 µM); with Bacillus subtilis [11] it was 0.016 µg/mL (≈ 0.0413 µM); in the data set on Bacillus subtilis [14] it was 0.016 µg/mL (≈ 0.0413 µM); in the data set with Klebsiella pneumoniae, greater than 128 µg/mL. Moreover, the AUC(0-inf) in data set [3] was 179 ng·h/mL. Further, the results for the remaining at 0.5 h in data set [4] and in [9] were 83.4% and 19.1%, respectively. Also, the Tmax in [5] came to 4.98 min. The compound also showed a t1/2 in data set [6] of 16.8 min. Also, the results for the remaining at 0.75 h in data set [7], in [8] and in data set [17] were 10%, 75% and 0.46%, respectively. For the same compound, the remaining at 0 min in data set [10] and in data set [16] was 100% each time. Moreover, in data set [12], the bioavailability stood at 61.2%. Further, the result with Bacillus subtilis [13] was Active. Besides, the half-life in data set [15] is 13.6 min. For the same compound, the remaining at 5 min in data set [18] turned out to be 73.7%.

Values taken from ChEMBL document CHEMBL5338714, “Design, synthesis and biological evaluation of biphenyl-benzamides as potent FtsZ inhibitors” (Eur J Med Chem, 2022).
